Reference: the EternaBench riboswitch data

Tested on: MS2 coat protein
Assay: apparent Kd, MS2 coat protein; higher = weaker binding; RNA-MaP array; FMN 200 µM where present
In short: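 The apparent Kd is the median of filtered binding-curve fits, one per cluster, to green signal normalised to red-channel RNA signal and control-cluster median Fmax. The clusters were on Illumina sequencing chips, and stalled E. coli RNA polymerase had transcribed the designs on them. Titration used SNAP-549-labelled MS2 coat protein from 0.7 or 1.5 nM, doubling to 3 µM, without and then with constant ligand, in 100 mM Tris-HCl pH 7.5, 80 mM KCl, 4 mM MgCl2, BSA, DTT, yeast tRNA and Tween-20.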

[1] = designed as: OFF switch for flavin mononucleotide, no ligand
[2] = ligand present: flavin mononucleotide, designed as: OFF switch for flavin mononucleotide
[3] = designed as: ON switch for flavin mononucleotide, no ligand
[4] = ligand present: flavin mononucleotide, designed as: ON switch for flavin mononucleotide

Sequence | apparent Kd [1] | apparent Kd [2] | apparent Kd [3] | apparent Kd [4]
CACGGUGAUGUAGGAUAUACGCUGGAAUACAGCGUAGAAGGACAUGAGGAUCACCCAUGUAAAGUGUCUCCGAAUAACACCGUG | 33.8 nM | 63.3 nM | – | –
UCCUCACAUGAGGAUCACCCAUGUCAGGAUAUCUCACAGCUAAAGAAUAAAGGCUGCAAGAGAAGGGACACAAU | 21.6 nM | 48.1 nM | – | –
UUAUUUGUACAAGGAUAUCUAUUAUAUUCACAUCCUACAUGAGGAUCACCCAUGUUAUAUAUUUUAGAGAAGGUGUAUUGUCUG | – | – | 29.9 nM | 35.3 nM
GUACUGACAGGAUAUACAUGAGGAUCACCCAUGUCCUUAUGCUGACAAAAGUCAGCGUGUAGAAGGGUCUGUAC | 141 nM | 385 nM | – | –
GUCAGCUCGUGAGGAUAUACAACACUGCUUCGGCAGUGUAUUAAGAUCACAUGAGGAUCACCCAUGUAGAAGGCACGAGCUCAU | 15.2 nM | 246 nM | – | –
GCCAUCACGUGAGGAUAUGCUCCCGUUUCGGGAGCAGAAGGCAUGUCAUAAGACAUGAGGAUCACCCAUGUAGAUAAGAUGGCA | – | – | 236 nM | 12.4 nM
AGUGUCAUCGAGAAGGCCUCGACAUGAGGAUCACCCAUGUUGUAACAUGGGAGGAUAUCGAUGAUACAGCUACGUUUCGUAGCA | – | – | 767 nM | 394 nM
CUCGUGUGAGGAUAUCUAUUCCACGGACGGGAGUCUUGAUGAGAGAAGGCACAUGAGGAUCACCCAUGUAAUAA | 140 nM | 86.7 nM | – | –
CCGGCUGCUGUGAGGAUAUGCCUGUGGGUGCGUGGGUAGAAGGCACAUGAGGAUCACCCAUGUCCUGCGGGCCC | 123 nM | 81.8 nM | – | –
CAAAUCUGAGGAUAUCGAUAUUUGUACAUGAGGAUCACCCAUGUCCUAUUUAUUAUAUUUCGAGAAGGCAGUGUAU | 19.5 nM | 17.2 nM | – | –
ACAUGAGGAUCACCCAUGUAUACAUAGGAUAUUGGUGAUCAGGCAUGUUUUACAGGAUAUGUCUGCGAGAAGGAUGCAAGUUGC | – | – | 557 nM | 424 nM
AUUUCGUCAGGAUAUCCUAGUAAUUGUUUCAUAUUUACAAAGGAGAAGGGACAUGAGGAUCACCCAUGUUGGUC | 64.6 nM | 116 nM | – | –
AAUGGCUGAGGAUAUACACUCACGUCUAAAAGGUUCAAAUGACAUGAGGAUCACCCAUGUAGAAGGCAGCCCGA | – | 50.2 nM | – | –
CAGUACUGAGGAUAUACAUGAGGAUCACCCAUGUGUUCCAGCUAGGAAACUAGCAAAAGUAGAAGGUAGUACUG | 13.7 nM | 56.5 nM | – | –
UACAUCGGAGGAUAUACAUGAGGAUCACCCAUGUGAGUGUAAGGGAGCGUAAGCGGGUGUAGAAGGCCGUCUUU | 58.3 nM | 49.5 nM | – | –
GGAUGAGAAACUCAUCCAAUUCGAACAUGAGGAUCACCCAUGUAGGAUAUGCUACUCAAAGAGUAGCAGAAGGACAUGUGCCUU | 25 nM | 189 nM | – | –
GGGUACAUCGGAGGAUAUCAUGUAAAUACAUGAGGAUCACCCAUGUCGUACGAGAGUACGGAGAUUGAGAAGGCCGAUGUACCG | – | – | 24.9 nM | 15.3 nM
CUUUUGUGAGGAUAUCAGUAGUAAAAUAAUAAAUAUACUACUGAGAAGGCACAUGAGGAUCACCCAUGUUCCUC | 37.8 nM | 233 nM | – | –
AAAAGACAUGAGGAUCACCCAUGUGAAAACGUAGGAGGAUAUGUCGUGAAAAAAGACUUGACAGAAGGCCUGUGUC | – | – | 97.7 nM | 30.8 nM

Sequence | apparent Kd [1] | apparent Kd [2] | apparent Kd [3] | apparent Kd [4]
GCGUAUUAGGUGUAGCUAGACAUUCAAGAAGGGUGAAGAACAUGAGGAUCACCCAUGUAGUUUUUACAGGAUAUUGAUAUACGC | – | – | 356 nM | 20.4 nM
UCACGGGACUAAGGAUAUACAUGAACCAUUUUUGUAGAAGGUAGAAUGUUUGAUCAUAAACUAAACAUGAGGAUCACCCAUGUU | 23.4 nM | 21 nM | – | –
AGUGUGUGGCAGGAUAUGCGAUUUGUCGGUGAAGCAGAAGGGUCUACAUGAGGAUCACCCAUGUGUGCGGUUGA | 141 nM | 381 nM | – | –
CCAUAAAAGAUCCAAAAUUACAACAUGAGGAUCACCCAUGUGCAGGAUAUCGUGCCAGUGAUGUACGAGAAGGGCAGACACUGC | 356 nM | 400 nM | – | –
UGGUGAAGUGUAGGAUAUGGAGGUGGGUUUUGGCCAGAAGGACAUGAGGAUCACCCAUGUGGUAGAGGGUUGGCGGUGGCCCGU | 16 nM | 13.7 nM | – | –
GUCACUAGAGGAUAUACAAUGGUAUAUGAUCCUAGAGACAUACAUGAGGAUCACCCAUGUAGAAGGCUAGUAAU | 81.7 nM | 46.6 nM | – | –
CGAGUUUUUGAGAAGGCAUAUUAUAUUUAUAGUCAUGUUAACAUGAGGAUCACCCAUGUUCUCUAUGAGGAUAUCAGUUUAUCG | 7.68 nM | 7.87 nM | – | –
AGAUGGCGAGGAUAUACAUGAGGAUCACCCAUGUGAGAGAAUAAAGUGAGGAAGAAAAGUAGAAGGCGCUGUCA | 59.4 nM | 264 nM | – | –
AAAAAGUCAGGAUAUGCGAAGGCGUCUGAUAGACGAGGCUAGCAGAAGGGACAUGAGGAUCACCCAUGUAAAAA | 31.9 nM | 45.2 nM | – | –
GUAGCAUACGGAGGAUAUUCAUAUAAUAAAUAAACAUGAGGAUCACCCAUGUGGCGAAAGCCUUGGGAGAAGGCCGAAUGCUAC | – | – | 805 nM | 39.8 nM
AAUAUGAGCUGGUAUAAACCCGAAACAUGAGGAUCACCCAUGUAGGAUAUCAGCACGAUAAGUGCUGAGAAGGACAUCCAGCUC | 14.5 nM | 14.5 nM | – | –
AUUGUUAAGUUAGGAUAUAGUAAAAUAAUUUAAUUAGAAGGAGCUCACAUGAGGAUCACCCAUGUAAGAGGAUCACCCAUGUAU | 23.5 nM | 18.9 nM | – | –
UUAUGUUUUGUAGGAUAUCAUUAGAUUUGUAUUUUAAUUGUAAUUUAGAUAUGAGAAGGACAUUUACAUGAGGAUCACCCAUGU | 14.7 nM | 10.7 nM | – | –
ACAAGAUCAGGAUAUACAUGAGGAUCACCCAUGUAUAUCCAAAAAGGGCUUUCUACAUGUAGAAGGGAUCUUGU | 13.4 nM | 13.1 nM | – | –
CCUGUGUGAGGAUAUGGUGUUGGCCAAAAGGAAUAGCUCCUCCAGAAGGCACAUGAGGAUCACCCAUGUCGUGG | 18 nM | 81.9 nM | – | –
UCGAUGCUAGGAUAUACGUAUACCUCCACCGUUGAUUCCUAACAUGAGGAUCACCCAUGUAGAAGGAGCAUCUA | 23.8 nM | 23.6 nM | – | –
AGAUGGUAUAUAGGAUAUCAUGUGCAAACAUGAGGAUCACCCAUGUAGGAACGUCAGUUCAAUAAUGAGAAGGAUAUACCAUCU | – | – | 33.4 nM | 11.9 nM
CGUAAGAUGCAGAAGGUGUUAGCUAGAGCUACGACAUGAGGAUCACCCAUGUACUAGAAACAGUACAAGGAUAUGCAUCUUACU | – | – | 18.4 nM | 6.25 nM
UGCAAAAUUGCAACAUGAGGAUCACCCAUGUCUGGGUUGGCCAAGGAUAUGCUUCUAAUCCUAGUGCAGAAGGUGGAAACUCAU | – | – | 201 nM | 530 nM

Sequence | apparent Kd [1] | apparent Kd [2] | apparent Kd [3] | apparent Kd [4]
AAGUAUAAGGGCAUUAAACAUGAGGAUCACCCAUGUACAAUAGAGGAUAUGCAUUUCGGUUUAGAGUAGAAGGUUAGAGAAUAU | 27.6 nM | 33.7 nM | – | –
GUAGCAUACCGAGGAUAUUCAUAUAGGAAACAAACAUGAGGAUCACCCAUGUGGCGAAAGCCUUGGGAGAAGGCGGAAUGCUAC | – | – | 115 nM | 21.1 nM
CCGUUUUGAGGAUAUCCACCCUCAUACAUGAGGAUCACCCAUGUUCACCCUUGGGUUCCCGGAGAAGGCAGUUUUC | 1120 nM | 828 nM | – | –
UGAAAUCAUGUAGGAUAUGCAUGGCGAAGCUACGCAGAAGGACAUGAGGAUCACCCAUGUUAAAGCUACCGGAUACGGUGGCAA | 192 nM | 156 nM | – | –
AUUAUAUAGACAGGAUAUUGAUUAUUAUUUUAACAUGAGGAUCACCCAUGUAGCCUUAUGUAUAGCAAGAAGGGUCAUUUAUUA | 135 nM | 206 nM | – | –
GUAGCAUACCGAGGAUAUUCAGGGCGUGGAUAUACAUGAGGAUCACCCAUGUGGCGAAAGCCUAGGGAGAAGGCGGAAUGCUAC | – | – | 23.6 nM | 17 nM
GGGUCCAACACAGGAUAUGCUGGACUUUGUCCAGCAGAAGGGUGAAGAACAUGAGGAUCACCCAUGUGGAUCCAUAUAUUUAAU | – | – | 236 nM | 17.9 nM
AUGUGACAUGAGGAUCACCCAUGUAAGGAUAUAUGACUAAGGACUUCCUUGGUAGCGCGUAGAAGGUACGUGAA | 19.6 nM | 20 nM | – | –
GCACGAAGCUAGAAGGGCGAUUUGCACAUGAGGAUCACCCAUGUCCAACGUAGGAUAUGGCUGGCGGGAACGCAAGGUGCGCGC | – | – | 330 nM | 37.3 nM
UUUGCAACAUGAGGAUCACCCAUGUAGGAUAUCGCUAUUGUAAUCAUGAAACAUGAUUACAAUAGCGAGAAGGACAUAUGCAAA | 7.54 nM | 10.4 nM | – | –
UUUUAACAUGAGGAUCACCCAUGUGAGGAUAUCGAUAUUUAUAUUAAUAUUAAUAAAACGAGAAGGCACAUUUU | 71 nM | 87.2 nM | – | –
UUCAGCUCGUCAGGAUAUACGUCACUGCUUCGGCAGUGUGGUAAGAUCACAUGAGGAUCACCCAUGUAGAAGGGACGAGCUGAG | 12.3 nM | 312 nM | – | –
GGUCCAUUAUGAGGAUAUGGCACCUUAUUGGUGCCAGAAGGCAUGUCUUCACAUGAGGAUCACCCAUGUUAAAUAAAUUGGACC | – | – | 16.3 nM | 17.7 nM
CAGAAGUCAGGAUAUGCUGCUCGUCACUUGCGUGAUGAGUAGCAGAAGGGACAUGAGGAUCACCCAUGUAAAGC | 53.5 nM | 87.1 nM | – | –
AGCCAAGCAGGAUAUGCCCGGGAUAACAUGAGGAUCACCCAUGUGACCGAUUGAUGUCCUGCAGAAGGGCUUGGGA | 15.6 nM | 79.8 nM | – | –
GGGUACAUCGGAGGAUAUCAUGUAAAUACAUGAGGAUCACCCAUGUCGAUGGAGACAGCGGAGAUUGAGAAGGCCGAUGUACCG | – | – | 105 nM | 190 nM
AGUUAGAUAGCGAUAUGAUCGAGAGAUCAUGUCGCUAAAUUUAGAAGGACAUGAGGAUCACCCAUGUAGGAUAUGGGUAUAGAA | – | – | 367 nM | 128 nM
AAAAGACAUGAGGAUCACCCAUGUGAAAACGUGCGAGGAUAUGUAUGGAAACCAUACUGUACAGAAGGCGUUUGUC | – | – | 31.2 nM | 31.6 nM
